From PubChem
Compounds with a hit are over-represented: about 2.6% of the library has one in this group of screens.
NPY Y1 blocker – NPY-Y1 (human) receptor antagonism | HEK293-CNG Y1 cells, membrane potential fluorescence; NPY at EC95, then isoproterenol | AID 1040 | inhibition, % at 3.6 µM | P25929 | hit rate 1% among 200,000;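 active = inhibition above the campaign mean inhibition of all tested compounds plus 3 SD, cut at about 20% in these data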;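 note: 0% = DMSO wells given NPY plus isoproterenol and 100% = isoproterenol alone without NPY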
Target sequence (P25929 whole entry, looked up): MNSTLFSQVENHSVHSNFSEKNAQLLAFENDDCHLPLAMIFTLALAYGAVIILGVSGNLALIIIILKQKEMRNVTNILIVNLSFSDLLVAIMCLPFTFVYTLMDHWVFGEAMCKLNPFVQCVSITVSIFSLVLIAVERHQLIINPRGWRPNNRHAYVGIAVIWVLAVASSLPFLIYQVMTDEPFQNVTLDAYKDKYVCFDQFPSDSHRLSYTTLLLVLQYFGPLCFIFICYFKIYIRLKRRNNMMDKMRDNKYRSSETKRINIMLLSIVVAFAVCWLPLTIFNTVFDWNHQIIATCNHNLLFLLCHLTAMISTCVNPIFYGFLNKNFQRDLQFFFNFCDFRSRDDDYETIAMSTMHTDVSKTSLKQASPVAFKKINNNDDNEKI
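Material: HEK293 Y1/CNG channel cell line | Also added: NPY (25 nM), isoproterenol (1 µM), Ro 20-1724 (25 µM) | Compound: One concentration, 3.6 µM, in 0.4% DMSO | Schedule: 3 h dye uptake, 1 h room-temperature compound, 45 min post-isoproterenol | Signal: Membrane-potential fluorescent dye readout | Read-out: % inhibition of NPY effect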
NPY-Y2 PAM-ag – potentiates or activates human NPY-Y2 receptor | hit rate 0.45% among 220,000 | cells expressing NPY-Y2, potentiator/agonist read-out | activation, % at 3.6 µM | AID 1359 | P49146; in the data active = activation above about 27%;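 note: cells stimulated with NPY near EC25 plus isoproterenol at EC100; 0% = vehicle plus submaximal agonist and 100% = vehicle plus saturating agonist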
NPY-Y2 antag – NPY-Y2 (human) receptor antagonism; P49146; inhibition, % at 2.7 µM; hit rate 0.99% among 140,000; NPY-Y2 expressing cells, antagonist mode; in the data active = inhibition above about 17%;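 note: 0% = vehicle with agonist challenge and 100% = reference antagonist with challenge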
b-catenin transl – beta-catenin nuclear translocation modulation. HeLa beta-catenin nuclear translocation, immunofluorescence imaging. nuclear translocation activity, % at 5 µM. hit rate 0.3% among 190,000. AID 1665;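 active = nuclear translocation activity above 50% at 5 µM, with a well cell count of 50 or more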;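 note: per-cell ratio of nuclear to cytoplasmic median beta-catenin stain intensity; plate controls were DMSO negative control for no effect and GSK-3 inhibitor IX positive control for full effect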
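assay system = human HeLa cells, endogenous beta-catenin | times = compound treatment 24 h, 37°C, 5% CO2 | detection = Anti-beta-catenin immunofluorescence on PFA-fixed, Triton-permeabilized cells, DAPI nuclei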
NPY-Y1 PAM-ag – potentiates or activates human NPY-Y1 receptor. P25929. NPY-Y1 expressing cells, potentiator/agonist activation. activation, % at 3.6 µM. hit rate 0.37% among 220,000; in the data active = activation above about 33%, passing the limit was not always enough;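 note: cells stimulated with NPY at EC10 then isoproterenol at EC100; 0% = low agonist plus stimulus and 100% = saturating agonist plus stimulus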
MT stabilize HCS – microtubule stabilizers in HeLa cells | HeLa tubulin immunostaining HCS, 24 h; share of cells brighter than vehicle mean+2SD | hit rate 0.83% among 200,000 | % tubulin-high responders, % at 10 µM;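 active = plate Z-score above 3 for both tubulin-high and condensed-nucleus cell shares, with cell loss under 80%, at 10 µM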;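 note: anti alpha tubulin signal scored within the nucleus-defined area of each cell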
NPY1 antag ctr – antagonizes human NPY-Y1, counter-screen to NPY-Y2 antagonists | shares compounds with NPY-Y2 antag | AID 1256 | hit rate 19% among 710 | cell-based NPY-Y1 antagonism counterscreen | inhibition, % at 3.6 µM; in the data active = inhibition above about 20%;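 note: cells challenged with NPY then isoproterenol with cAMP sensed through a CNG channel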
NPY-Y2 ant conf – confirmation of human neuropeptide Y receptor Y2 antagonists. hit rate 32% among 710. HEK293 NPY-Y2 CNG channel, membrane potential fluorescence. shares compounds with NPY-Y2 antag. inhibition, % at 2.8 µM. AID 1257;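 active = mean inhibition of triplicate wells above the hit cutoff set in the primary screen, cut at about 17% in these data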;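 note: 0% = DMSO with NPY challenge and 100% = BIIE0246 high control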
* hit, by the source's call.

`CCCNC(=O)COC(=O)/C=C/c1ccc2c(c1)OCO2` gave NPY Y1 blocker 9, NPY-Y2 PAM-ag -12, NPY-Y2 antag 24*, NPY-Y1 PAM-ag -15, MT stabilize HCS 3, NPY1 antag ctr 11 and NPY-Y2 ant conf 7.
`COc1ccc(/C=C/C(O)=C2/C(=O)N(C)C3(C)CC2c2ccccc2O3)cc1` (centres undefined) gave NPY Y1 blocker 11, NPY-Y2 PAM-ag 2, NPY-Y2 antag 21*, b-catenin transl -4, NPY-Y1 PAM-ag -30, MT stabilize HCS 31, NPY1 antag ctr 16 and NPY-Y2 ant conf 11.
For CCc1cccc2c(C(=O)COC(=O)c3nn(C)c(=O)c4ccccc34)c[nH]c12 the results were NPY Y1 blocker 2, NPY-Y2 PAM-ag -9, NPY-Y2 antag 2, NPY-Y1 PAM-ag -15 and MT stabilize HCS 1.
Screening COc1ccc(CN2CCN(c3ncccn3)CC2)c(OC)c1 returned NPY Y1 blocker 15, NPY-Y2 PAM-ag 1, NPY-Y2 antag 18*, NPY-Y1 PAM-ag 18, MT stabilize HCS 4, NPY1 antag ctr 1 and NPY-Y2 ant conf 0.
CC(CNC(=O)c1cccs1)c1ccc([N+](=O)[O-])cc1 (centres undefined) was read as NPY Y1 blocker 2, NPY-Y2 PAM-ag -12, b-catenin transl 3, NPY-Y1 PAM-ag -10 and MT stabilize HCS 3.
For CC(=O)c1ccc(N2Cc3ccccc3/C2=N\C(=O)Nc2ccc(Cl)cc2)cc1 the results were NPY Y1 blocker 6, NPY-Y2 PAM-ag 6, NPY-Y2 antag 24*, b-catenin transl 2, NPY-Y1 PAM-ag 15, MT stabilize HCS 10, NPY1 antag ctr 109* and NPY-Y2 ant conf 151*.
For COCCCNC(=O)/C=C/c1ccc(Cl)cc1 the results were NPY Y1 blocker 2, NPY-Y2 PAM-ag -5, NPY-Y2 antag 15, b-catenin transl -1, NPY-Y1 PAM-ag -8 and MT stabilize HCS 2.
Screening Cc1ccc2nc(-c3cccnc3)c(Nc3ccccc3C)n2c1 returned NPY Y1 blocker -6, NPY-Y2 PAM-ag 41*, b-catenin transl 0, NPY-Y1 PAM-ag 46* and MT stabilize HCS 3.
For CCOC(=O)C(=CNc1ccc(Cl)cn1)C(=O)OCC the results were NPY-Y2 PAM-ag 35, b-catenin transl 1 and NPY-Y1 PAM-ag 25.
For O=c1c2ccccc2nc2c3ccccc3c(NCCN3CCOCC3)nn12 the results were NPY Y1 blocker 14, NPY-Y2 PAM-ag -18, NPY-Y2 antag 20*, b-catenin transl 0, NPY-Y1 PAM-ag -40, MT stabilize HCS 2, NPY1 antag ctr 17 and NPY-Y2 ant conf 25*.
`CCN(CC)S(=O)(=O)c1cc(C(=O)Oc2cccc(-c3cnc4ccccc4n3)c2)ccc1OC` gave NPY Y1 blocker 14, NPY-Y2 PAM-ag 0, NPY-Y2 antag 20*, b-catenin transl 1, NPY-Y1 PAM-ag -48, MT stabilize HCS 2, NPY1 antag ctr 31* and NPY-Y2 ant conf 14.
For O=C(NCC1CCCO1)c1nc2c(nnn2Cc2ccccc2Cl)c(=O)[nH]1 (centres undefined) the results were NPY Y1 blocker 4, NPY-Y2 PAM-ag -20, NPY-Y2 antag 18*, b-catenin transl -1, NPY-Y1 PAM-ag -20, MT stabilize HCS 2, NPY1 antag ctr 5 and NPY-Y2 ant conf 6.
Screening COc1ccc(N2C(=O)C3C4C=CC(C4)C3C2=O)c(OC)c1 (centres undefined) returned NPY Y1 blocker -2, NPY-Y2 PAM-ag 8, NPY-Y2 antag 7, b-catenin transl -2, NPY-Y1 PAM-ag -12 and MT stabilize HCS 4.
For O=C(Cc1c[nH]c2ccccc12)NCc1ccccc1F the results were NPY Y1 blocker -1, NPY-Y2 PAM-ag 0, b-catenin transl -2, NPY-Y1 PAM-ag -2 and MT stabilize HCS 4.
Screening COc1ccc(Cn2nnnc2C(c2cccs2)N2CCN(c3ccccc3)CC2)cc1 (centres undefined) returned NPY Y1 blocker 12, NPY-Y2 PAM-ag -8, NPY-Y2 antag 19*, b-catenin transl -3, NPY-Y1 PAM-ag -12, MT stabilize HCS 2, NPY1 antag ctr 13 and NPY-Y2 ant conf 7.
Screening O=C(COc1ccccc1)NCC(=O)Nc1cccc(S(=O)(=O)NC2=NCCC2)c1 returned NPY Y1 blocker 1, NPY-Y2 PAM-ag 7, b-catenin transl -3, NPY-Y1 PAM-ag 16 and MT stabilize HCS 2.
Screening COc1ccc(C(=O)C2CCCN(Cc3cnc(N4CCOCC4)s3)C2)c(OC)c1 (centres undefined) returned NPY Y1 blocker -2, NPY-Y2 PAM-ag 11, b-catenin transl 1, NPY-Y1 PAM-ag -10 and MT stabilize HCS 4.
For S=C(Cc1cccnc1)N1CCOCC1 the results were NPY Y1 blocker 4, NPY-Y2 PAM-ag 5, NPY-Y2 antag 3, b-catenin transl -1, NPY-Y1 PAM-ag -12 and MT stabilize HCS 4.
For OC(CNCc1ccccc1F)(c1ccc(F)cc1)c1ccc(F)cc1 the results were NPY Y1 blocker 17, NPY-Y2 PAM-ag -2, b-catenin transl -1, NPY-Y1 PAM-ag -26 and MT stabilize HCS 4.
`COCCn1c(=S)[nH]c2cc(C(=O)NCC3CCCO3)ccc2c1=O` (centres undefined) gave NPY Y1 blocker -3, NPY-Y2 PAM-ag 15, NPY-Y2 antag 0, b-catenin transl -2, NPY-Y1 PAM-ag 10 and MT stabilize HCS 4.
`Cc1cccc(Nc2nc(NCc3ccco3)c3ccccc3n2)c1` gave NPY Y1 blocker 5, NPY-Y2 PAM-ag 10, NPY-Y2 antag 27*, b-catenin transl -2, NPY-Y1 PAM-ag -2, MT stabilize HCS 2, NPY1 antag ctr 22* and NPY-Y2 ant conf 20*.
Cc1cc(-c2ccccc2)c(C#N)c(=S)[nH]1 was read as NPY Y1 blocker 7, NPY-Y2 PAM-ag -12, NPY-Y2 antag 17*, b-catenin transl 0, NPY-Y1 PAM-ag -34, MT stabilize HCS 3, NPY1 antag ctr 5 and NPY-Y2 ant conf 7.
`C#CCn1c(=NC(=O)c2ccc(Br)s2)sc2cccc(OC)c21` gave NPY Y1 blocker 4, NPY-Y2 PAM-ag -9, NPY-Y2 antag 15, b-catenin transl 5, NPY-Y1 PAM-ag -1 and MT stabilize HCS 7.
`CC(C)Nc1nnc(Sc2ccc(Cl)cc2[N+](=O)[O-])s1` gave NPY Y1 blocker 8, NPY-Y2 PAM-ag -3, NPY-Y2 antag 21*, NPY-Y1 PAM-ag -10, MT stabilize HCS 3, NPY1 antag ctr 0 and NPY-Y2 ant conf 10.
